# This is a sample that favours compounds with a hit; in the whole collection about 2% have one here.
# Dynein transport = inhibitors of GR-EGFP nuclear translocation, primary screen, dynein cargo transport inhibitor project, imaging, high-content, 3617.4 mouse cells | test concentration mostly 20 µM; stimulated with dexamethasone, 1 µM; active compounds read low | z-score, hits read low | actives 0.47% (n = 220,000) | AID 1381, 2008;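 active means plate z-score of nuclear minus cytoplasmic receptor signal below a set negative limit, without overly bright fluorescence or cell loss, cut at about -3.5 in these data, passing the limit was not always enough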;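 further: z-score of nuclear minus cytoplasmic ring GR-EGFP intensity difference per well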
#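 Buffer or medium – tet-free medium with charcoal-stripped serum · Signal – automated 10x imaging of fixed Hoechst-stained cells · Also added – dexamethasone agonist, 1.0 µM final, for 30 min · Incubation – induction 48 h, compound 1 h, agonist 30 min · Read-out – GR-EGFP nuclear translocation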
# Autophagy mod = autophagy modulators in MEF cells, primary screen, imaging, high-content, MEF GFP-LC3 | AID 463193, 2010 | MEF GFP-LC3 puncta imaging; test concentration mostly 10 µM | calls only at 10 µM (by protocol) | actives 0.98% (n = 190,000);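 active means percentage of spot-positive cells more than 3 SD above its plate mean, without a fluorescence outlier flag or 80% toxicity; inconclusive means no clear call, values can overlap the other calls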;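 further: spot-positive cell cutoff set from DMSO-treated cells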
# Insulin prom inh = inhibitors of insulin promoter-driven GFP, primary screen, imaging, TRM-6 cells, eGFP reporter, cell count | reporter expression induced with tamoxifen | inhibition, % at 2 µM | actives 0.9% (n = 130,000) | AID 1273, 2008;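 active means inhibition above the mean plus 3 SD, with well images judged a real hit on visual review, cut at about 60% in these data, passing the limit was not always enough; inconclusive means inhibition over the cutoff but images rejected on review; inactive means inhibition not above the cutoff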
# Insulin prom up = insulin promoter activators in MIN6 cells, imaging, high-content screening, mouse beta cells. MIN6 insulin promoter-GFP reporter; active compounds read high. z-score at 5 µM. actives 0.3% (n = 190,000);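 active means z-score above 3 at 5 µM with at least 500 cells counted in the well; inconclusive means wells under 500 cells, flagged as cytotoxic or low count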
# HSV augment = enhancers of HSV replication in host cells, fold increase, host cell viability; HSV replication augmentation in cells; maximum fold increase; actives 0.005% (n = 220,000); in the data active means maximum fold increase above about 1.5; inconclusive means no clear call, values can overlap the other calls; tested in PC3 cells
# Furin inhibitor = human furin inhibitors, primary screen, biochemical, fluorescence intensity | P09958 | purified furin, fluorogenic substrate cleavage | inhibition, % at 20 µM or 30 µM | actives 0.061% (n = 220,000) | AID 463115, 2010; in the data active means inhibition above about 25%
# Target sequence (P09958 108-714 limits assumed): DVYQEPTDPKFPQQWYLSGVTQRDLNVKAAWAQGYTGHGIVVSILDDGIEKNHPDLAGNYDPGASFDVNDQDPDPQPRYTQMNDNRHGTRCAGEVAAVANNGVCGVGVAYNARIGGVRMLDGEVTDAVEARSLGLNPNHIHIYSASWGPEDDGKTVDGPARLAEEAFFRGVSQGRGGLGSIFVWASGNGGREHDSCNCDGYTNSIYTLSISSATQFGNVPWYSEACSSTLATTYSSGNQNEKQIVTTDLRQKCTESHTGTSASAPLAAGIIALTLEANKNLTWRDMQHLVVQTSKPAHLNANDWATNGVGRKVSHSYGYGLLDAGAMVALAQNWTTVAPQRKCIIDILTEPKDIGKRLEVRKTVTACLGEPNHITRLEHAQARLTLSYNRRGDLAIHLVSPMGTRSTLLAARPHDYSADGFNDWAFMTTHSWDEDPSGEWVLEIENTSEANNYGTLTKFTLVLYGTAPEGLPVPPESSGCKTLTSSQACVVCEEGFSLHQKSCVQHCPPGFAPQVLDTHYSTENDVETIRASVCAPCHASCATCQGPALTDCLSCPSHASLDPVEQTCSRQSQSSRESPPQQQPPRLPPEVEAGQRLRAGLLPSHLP
# The depositor's hits bear a star; i = inactive; ? = inconclusive; / = no result given; + = active, no number.
SMILES,Dynein transport,Autophagy mod,Insulin prom inh,Insulin prom up,HSV augment,Furin inhibitor
COc1ccc(-n2ccnc2SCC(=O)NCc2ccco2)c(OC)c1,1.28,i,/,-0.8,i,-12.1
COc1ccc2nc(NC(=O)c3sc4nc(C)cc(C)c4c3N)sc2c1,2.06,/,/,-0.48,i,-21.1
COC(=O)[C@@]1(Cc2ccc(OC)cc2)[C@@H]2C(=CC(=O)[C@H]2CC(=O)C(=O)N2CCCC2)CN1C(=O)c1ccccc1,-4.74*,i,40.0,2.35,i,-16.6
CC(=O)Nc1nc(-c2ccc(Br)s2)cs1,1.97,i,-12.1,5.02*,i,-10.0
CCN1C(=O)CC(N2CCN(C(c3ccccc3)c3ccccc3)CC2)C1=O (stereo not given),0.324,i,-230.0,1.36,i,-13.9
Nc1ccc(-c2nc3ccccc3[nH]2)cc1,0.416,i,/,-0.13,i,-79.8
COc1c2c(nc3ccccc13)OC(C(C)(O)COC(C)=O)C2 (stereo not given),0.127,i,-80.0,3.26*,i,-12.5
CCOC(=O)CSc1nc2cccnc2n1C,0.144,i,/,-0.04,i,-20.4
C=CCSc1nnc(NC(=O)c2cccc(S(=O)(=O)N(C)c3ccccc3)c2)s1,-0.0459,i,-28.2,0.09,i,-3.9
COc1ccc(NC(=O)Nc2ncn(Cc3cccc(C(F)(F)F)c3)n2)cc1OC,1.59,i,-11.6,/,i,29.2*
COc1cccc(NC(=O)c2cccc(C)c2[N+](=O)[O-])c1,-0.767,i,/,0.37,i,0.2
CC(=O)c1ccc(NC(=O)CCSCCC(=O)Nc2ccc(C(C)=O)cc2)cc1,-0.54,i,-69.0,-0.36,i,-16.1
N#CCOc1nc(N2CCCCC2)nc(N2CCCCC2)n1,0.222,i,/,-0.56,i,-1.1
CCOc1ccccc1N/C(=N/c1nc(C)cc(C)n1)NC(=O)Nc1ccc(Cl)c(Cl)c1,1.67,i,42.9,-0.82,i,-8.3
CC(C)c1ccc(/C=C(/C#N)c2nnc(NC(=O)c3ccccc3)s2)cc1,1.02,i,-13.3,-0.09,i,-11.3
CCOc1cc(NC(=S)NCCCN2CCOCC2)c(OCC)cc1NC(=O)c1ccccc1,-0.59,i,/,-0.2,i,-15.7
Cc1ccc(NC(=O)CNc2ccc(OC(C)C)cc2)c(C)c1,0.133,i,75.0*,/,i,-18.9
CCOc1cc(NC(=O)c2cnccn2)c(OCC)cc1NC(=O)c1cccc(F)c1,1.31,+,-19.1,0.08,i,-17.0
CCc1ccccc1NC(=O)C(CC)Sc1nc2cc3c(cc2c(=O)n1Cc1ccco1)OCO3 (stereo not given),-0.139,i,-100.0,-0.37,i,-5.5
COc1cc2c(cc1OC)C(C)=NC1(CCCCC1)C2,-0.786,/,/,-0.4,i,-137.4
Cn1c(CSCc2ccccc2)nnc1SCC(=O)Nc1ccc(C(=O)O)cc1,-0.336,i,/,0.29,i,-18.3
O=C(CSc1ccsc1[N+](=O)[O-])NCc1ccco1,0.578,i,/,-0.47,i,-27.6
N#C/C(=C\c1ccc(N2CCOCC2)o1)C(=O)NCC1CCCO1 (stereo not given),-0.886,i,/,0.95,?,6.5
CCN1CC(c2ccccc2)C(c2ccc(Cl)cc2)=N1 (stereo not given),0.356,i,28.1,-0.73,i,-24.3
CC(C)(C)NC(=O)/C=C/c1cccc(C(F)(F)F)c1,-0.668,i,60.0*,0.78,i,-22.6
SMILES,Dynein transport,Autophagy mod,Insulin prom inh,Insulin prom up,HSV augment,Furin inhibitor
COc1cc(OC)c(OC)cc1/C=N/NC(=S)NCCN1CCOCC1,-0.317,+,/,-0.08,i,-6.7
Cc1[nH]n(-c2ccccc2)c(=O)c1C(c1ccc(O)c([N+](=O)[O-])c1)c1c(C)[nH]n(-c2ccccc2)c1=O,-0.188,i,77.3*,/,i,-11.1
COc1ccc(C2=NN(S(C)(=O)=O)C(c3cccs3)C2)cc1OC (stereo not given),-0.421,i,/,-0.37,i,-19.1
CC1(C)Oc2ccc(C(=O)NC3CCCC3)cc2N(CC(=O)N2CCOCC2)C1=O,-0.165,+,/,0.64,i,-20.6
CCCC(C)C(=O)OCC(=O)Nc1ccc(Br)cc1 (stereo not given),-0.798,i,40.7,-0.23,i,-20.8
Cc1cnc(C)c(N2CCC(C(=O)NCc3cccs3)CC2)n1,-0.532,i,0.0,/,i,-14.2
c1ccc(-n2cnnc2SCc2nc3ccccc3s2)cc1,-0.403,+,/,-0.82,i,-11.0
O=C(Cn1cnc2ccccc21)c1ccc(Br)cc1,-1.23,i,/,-0.23,i,-20.4
CC(C)N(CCNCc1nnc(-c2ccccc2)o1)C(C)C,0.416,i,/,-0.46,i,-20.4
Cc1nc(SCc2ccc(O)c([N+](=O)[O-])c2)n[nH]1,0.455,i,-43.3,0.92,i,30.8*
O=C(CCSc1nnc(-c2ccncc2)o1)Nc1cccc2ccccc12,0.422,i,0.0,/,i,-4.4
COc1ccc(OC)c(NC(=O)c2sc3nc(Cc4ccccc4)cc(C(F)(F)F)c3c2N)c1,2.04,+,10.3,1.25,i,-16.1
CN(CC(O)Cn1cnc2c1c(=O)n(C)c(=O)n2C)c1ccccc1 (stereo not given),-0.413,+,/,0.08,i,-17.4
CN(C)C=Nc1ccc2nn(-c3ccccc3)nc2c1,0.353,i,/,3.14*,i,-37.7
Cc1nn2c(Nc3ccc(F)cc3)c3c(nc2c1-c1ccccc1)CCC3,0.357,i,86.7*,-0.14,i,-23.7
CC1CN(c2nc3ccccn3c(=O)c2/C=C(\C#N)S(=O)(=O)c2ccccc2)CC(C)O1 (stereo not given),0.939,i,-162.1,-0.35,i,31.1*
COc1ccc(CNC(=O)c2noc3c2CCCCC3)cc1,2.06,i,/,-0.08,i,-8.3
CC(C)C(=O)c1cc2c(cc1NC(=O)c1cccs1)OCCO2,0.47,i,71.4*,/,i,-8.6
N#CC1=C(N)C(C#N)(C#N)[C@H](c2ccncc2)[C@H]2CC3(CC=C12)OCCO3,-0.205,i,-24.2,-0.64,i,-16.3
CN1C(=O)/C(=C/C=C2\SCCN2C)N(C)C1=S,-0.22,i,88.9*,-0.38,i,10.4
CCN(CC)c1nc2ccccc2nc1C(C#N)C(=O)NCCc1ccccc1 (stereo not given),0.387,+,-25.0,-0.06,i,-16.6
COc1ccc(N2C(=O)C(CN3CCN(C)CC3)C2c2ccccc2)cc1 (stereo not given),-0.514,i,/,-0.04,i,-17.9
CC(C)c1ccc(Nc2nnns2)cc1,-1.03,/,/,-0.49,i,-22.4
COc1ccc(CCNC(=O)COc2ccc(C)nc2[N+](=O)[O-])cc1OC,2.52,i,-71.4,0.56,/,-18.8
Oc1cccc(O)c1O,/,/,/,/,i,/
OC(COc1ccc(CNCCc2ccc(C(F)(F)F)cc2)cc1)CN1CCCCC1 (stereo not given),2.5,+,/,/,i,-5.7

# Compound activity (PubChem)
